Results from ChEMBL document CHEMBL1145431, “Improved anti-osteoporosis potency and reduced endometrial membrane hyperplasia during hormone replacement therapy with estrogen-RGD peptide conjugates” (2007).
Where a SMILES comes first, the peptide text is derived from it. The star is where a group is joined. X1 = C[C@]12CC[C@@H]3c4ccc(OCC(=O)*)cc4CC[C@H]3[C@@H]1CCC2O

How the values were obtained:
Mus musculus [1] = assay: Effect on spleen weight in mouse at 0.011 mmol/kg, ip; assay type: functional
Procedure, shortened: (§1)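 Dose-response in OVX Kuiming mice, i.p. daily for 4 weeks in 0.5% CMC at 11.03, 55.15 or 110.3 × 10-3 mmol/kg. Left femur: length, then defatting, drying at 120 °C for 6 h (dry weight), ashing at 800 °C for 8 h. Ash/dry ratio gives mineral content. Ash Ca and P measured colorimetrically. Liver, lung and spleen weighed directly. n = 12, ANOVA.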

Mus musculus [2] = assay: Effect on femur length in recipient mouse at 0.055 mmol/kg, ip; assay type: functional; procedure, shortened: as §1
Mus musculus [3] = assay: Effect on mineral level in mouse femur at 0.055 mmol/kg, ip; assay type: functional; procedure, shortened: as §1
Mus musculus [4] = assay: Effect on liver weight in mouse at 0.011 mmol/kg, ip; assay type: functional; procedure, shortened: as §1
Mus musculus [5] = assay: Effect on mineral content in mouse at 0.1103 mmol/kg, po; assay type: functional
Procedure, shortened: (§2)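 Female Kuiming mice (7 weeks old, 30.7 ± 3.1 g) under abdominal OVX, sham group abdominorotomy only. From day 5 after surgery, dosed orally once daily for 4 weeks at 110.3 × 10-3 mmol/kg in 0.5% CMC (0.2 mL), vehicle group CMC alone. Blood drawn retro-orbitally, then left femur and organs removed under pentobarbital (40.0 mg/kg, i.p.).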

Mus musculus [6] = assay: Effect on phosphorus level in ovariectomized mouse at 0.1103 mmol/kg, ip once daily for 4 weeks; assay type: functional
Procedure, shortened: (§3)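 Female Kuiming mice (7 weeks, 30.7 ± 3.1 g) ovariectomized, sham group abdominorotomy. From day 5, i.p. once daily for 4 weeks at 110.3 × 10-3 mmol/kg in 0.5% CMC. Left femur cleaned, length measured, defatted in chloroform-methanol (2:1, 2 × 3 h), dried 120 °C 6 h for dry weight, ashed 800 °C 8 h. Mineral content = ash/dry weight. Ash dissolved in 6 N HCl and diluted. Ca by o-methylphenolphthalein complexone, P by molybdenum blue. Lungs and livers weighed directly.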

Mus musculus [7] = assay: Effect on femur ash weight in mouse at 0.1103 mmol/kg, po; assay type: functional; procedure, shortened: as §2
Mus musculus [8] = assay: Effect on lung weight in mouse at 0.011 mmol/kg, ip; assay type: functional; procedure, shortened: as §1
Mus musculus [9] = assay: Effect on liver weight in ovariectomized mouse at 0.110 mmol/kg, ip once daily for 4 weeks; assay type: functional; procedure, shortened: as §3
Mus musculus [10] = assay: Effect on spleen weight in mouse at 0.1103 mmol/kg, po; assay type: functional; procedure, shortened: as §2
Mus musculus [11] = assay: Effect on femur ash weight in recipient mouse at 0.055 mmol/kg, ip; assay type: functional; procedure, shortened: as §1
Mus musculus [12] = assay: Effect on femur length in recipient mouse at 0.011 mmol/kg, ip; assay type: functional; procedure, shortened: as §1
Mus musculus [13] = assay: Effect on lenght of femur in mouse at 0.110 mmol/kg, po; assay type: functional; procedure, shortened: as §2
Mus musculus [14] = assay: Effect on serum calcium level in mouse at 0.1103 mmol/kg, po; assay type: functional
Procedure, shortened: (§4)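 Oral OVX Kuiming mouse model, dosed daily for 4 weeks at 110.3 × 10-3 mmol/kg in 0.5% CMC. Retro-orbital blood stood 30 min at room temperature and was spun at 3000 g for 20 min. Serum kept at -20 °C. Calcium read by o-methylphenolphthalein complexone, phosphorus by molybdenum blue, ALP by activity on disodium phenylphosphate substrate.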

Mus musculus [15] = assay: Effect on dry weight of femur in recipient mouse at 0.011 mmol/kg, ip; assay type: functional; procedure, shortened: as §1
Mus musculus [16] = assay: Effect on mineral level in mouse femur at 0.011 mmol/kg, ip; assay type: functional; conditions: in the assay text read “0.11 mmol/kg” for “0.011 mmol/kg”; procedure, shortened: as §1
Mus musculus [17] = assay: Effect on lung weight in ovariectomized mouse at 0.1103 mmol/kg, ip once daily for 4 weeks; assay type: functional; procedure, shortened: as §3
Mus musculus [18] = assay: Effect on serum ALP level in mouse at 0.1103 mmol/kg, po; assay type: functional; procedure, shortened: as §4
Mus musculus [19] = assay: Effect on calcium level in mouse at 0.1103 mmol/kg, po; assay type: functional; procedure, shortened: as §2
Mus musculus [20] = assay: Effect on liver weight in mouse at 0.1103 mmol/kg, po; assay type: functional; procedure, shortened: as §2
Mus musculus [21] = assay: Effect on serum ALP level in mouse at 0.011 mmol/kg, ip; assay type: functional
Procedure, shortened: (§5)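 Dose-response in OVX Kuiming mice, i.p. daily for 4 weeks in 0.5% CMC at 11.03, 55.15 or 110.3 × 10-3 mmol/kg. Serum from retro-orbital blood (3000 g, 20 min). Calcium by o-methylphenolphthalein complexone, phosphorus by molybdenum blue, ALP by activity on disodium phenylphosphate. n = 12, ANOVA.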

Mus musculus [22] = assay: Effect on femur length in ovariectomized mouse at 0.1103 mmol/kg, ip once daily for 4 weeks; assay type: functional; procedure, shortened: as §3
Mus musculus [23] = assay: Effect on calcium level in mouse femur at 0.011 mmol/kg, ip; assay type: functional; procedure, shortened: as §1
Mus musculus [24] = assay: Effect on serum phosphorous Concentration in mouse at 0.110 mmol/kg, po; assay type: functional; procedure, shortened: as §4
Mus musculus [25] = assay: Effect on uterus weight in mouse at 0.055 mmol/kg, ip; assay type: functional
Procedure, shortened: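 Dose study in abdominally ovariectomized female Kuiming mice (30.7 ± 3.1 g). Daily i.p. dosing in aqueous 0.5% CMC from day 5 after surgery for 4 weeks, at 110.3, 55.15 or 11.03 × 10-3 mmol/kg. Liver, lung, spleen and uterus were removed after pentobarbital euthanasia and weighed. n = 12, ANOVA, p < 0.05.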

Mus musculus [26] = assay: Effect on mineral content in ovariectomized mouse at 0.1103 mmol/kg, ip once daily for 4 weeks; assay type: functional; procedure, shortened: as §3
Mus musculus [27] = assay: Effect on lung weight in mouse at 0.1103 mmol/kg, po; assay type: functional; procedure, shortened: as §2
Mus musculus [28] = assay: Effect on femur ash weight in recipient mouse at 0.011 mmol/kg, ip; assay type: functional; procedure, shortened: as §1
Mus musculus [29] = assay: Effect on liver weight in mouse at 0.055 mmol/kg, ip; assay type: functional; procedure, shortened: as §1
Mus musculus [30] = assay: Effect on serum calcium level in mouse at 0.1103 mmol/kg, ip; assay type: functional
Procedure, shortened: (§6)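 OVX Kuiming mice dosed i.p. daily for 4 weeks in 0.5% CMC. Blood taken retro-orbitally on the day after the last dose, stood 30 min, spun at 3000 g for 20 min, serum stored at -20 °C. Calcium by o-methylphenolphthalein complexone, phosphorus by molybdenum blue, ALP by activity with disodium phenylphosphate substrate.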

Mus musculus [31] = assay: Effect on lung weight in mouse at 0.055 mmol/kg, ip; assay type: functional; procedure, shortened: as §1
Mus musculus [32] = assay: Effect on dry weight of femurs in mouse at 0.1103 mmol/kg, po; assay type: functional, Femur; procedure, shortened: as §2
Mus musculus [33] = assay: Effect on uterus weight in mouse at 0.1103 mmol/kg, po; assay type: functional
Mus musculus [34] = assay: Effect on serum ALP lavel in ovariectomized mouse at 0.1103 mmol/kg, ip once daily for 4 weeks; assay type: functional; procedure, shortened: as §6
Mus musculus [35] = assay: Effect on uterus weight in ovariectomized mouse at 0.1103 mmol/kg, ip once daily for 4 weeks; assay type: functional
Procedure, shortened: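 Female Kuiming mice (7 weeks old, 30.7 ± 3.1 g), abdominal OVX under pentobarbital (40.0 mg/kg i.p.). From day 5 after surgery, i.p. injection once daily for 4 weeks, compound in aqueous 0.5% CMC prepared just before use. The day after the last dose, mice were anesthetized and killed, and lungs, livers, spleens and uteri were removed and weighed directly. n = 12, ANOVA, p < 0.05.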

Mus musculus [36] = assay: Effect on serum phosphorous level in mouse at 0.011 mmol/kg, ip; assay type: functional; conditions: in the assay text read “0.11 mmol/kg” for “0.011 mmol/kg”; procedure, shortened: as §5
Mus musculus [37] = assay: Effect on serum phosphorous level in mouse at 0.055 mmol/kg, ip; assay type: functional; procedure, shortened: as §5

| SMILES | Activity (Mus musculus [1]) [mg] | Activity (Mus musculus [2]) [cm] | Ratio (Mus musculus [3]) | Activity (Mus musculus [4]) [g] | Ratio (Mus musculus [5]) [%] | Activity (Mus musculus [6]) [%] | Activity (Mus musculus [7]) [mg] | Activity (Mus musculus [8]) [mg] | Activity (Mus musculus [9]) [g] | Activity (Mus musculus [10]) [mg] | Activity (Mus musculus [11]) [mg] | Activity (Mus musculus [12]) [cm] | Activity (Mus musculus [13]) [cm] | Activity (Mus musculus [14]) [mmol/L] | Activity (Mus musculus [15]) [mg] | Ratio (Mus musculus [16]) | Activity (Mus musculus [17]) [mg] | Activity (Mus musculus [18]) [U/L] | Activity (Mus musculus [19]) [%] | Activity (Mus musculus [20]) [g] | further results |
| --- | --- | --- | --- | --- | --- | --- | --- | --- | --- | --- | --- | --- | --- | --- | --- | --- | --- | --- | --- | --- | --- |
| C[C@]12CC[C@@H]3c4ccc(OCC(=O)N[C@@H](CCCNC(=N)N)C(=O)NCC(=O)N[C@@H](CC(=O)O)C(=O)N[C@@H](Cc5ccccc5)C(=O)O)cc4CC[C@H]3[C@@H]1CCC2O (stereo partly specified) (X1-RGDF-OH) | 145 | 1.624 | 0.504 | 1.57 | 52.5 | 25.46 | 28.7 | 174 | 1.395 | 135 | 31.6 | 1.623 | 1.626 | 2.04 | 46.9 | 0.585 | 169 | 33.7 | 53.001 | 1.339 | Activity (Mus musculus [21]): 38.6 U/L; Activity (Mus musculus [22]): 1.635 cm; Activity (Mus musculus [23]): 42.9%; Activity (Mus musculus [24]): 1.6 mmol/L; Activity (Mus musculus [25]): 55.3 mg; Ratio (Mus musculus [26]): 0.585; Activity (Mus musculus [27]): 165 mg; Activity (Mus musculus [28]): 20.8 mg; Activity (Mus musculus [29]): 1.407 g; Activity (Mus musculus [30]): 2.015 mmol/L; Activity (Mus musculus [31]): 155 mg; Activity (Mus musculus [32]): 63.1 mg; Activity (Mus musculus [33]): 47.5 mg; Activity (Mus musculus [34]): 31.529 U/L; Activity (Mus musculus [35]): 55.4 mg; Activity (Mus musculus [36]): 1.605 mmol/L; Activity (Mus musculus [37]): 1.602 mmol/L |
| C[C@]12CC[C@@H]3c4ccc(OCC(=O)N[C@@H](CCCNC(=N)N)C(=O)NCC(=O)N[C@@H](CC(=O)O)C(=O)N[C@@H](CO)C(=O)O)cc4CC[C@H]3[C@@H]1CCC2O (stereo partly specified) (X1-RGDS-OH) | 125 | 1.622 | 0.479 | 1.42 | 52.2 | 24.949 | 30.4 | 181 | 1.377 | 138 | 31.6 | 1.642 | 1.635 | 2.03 | 48.8 | 0.582 | 173 | 35.211 | 51.988 | 1.329 | Activity (Mus musculus [21]): 40.3 U/L; Activity (Mus musculus [22]): 1.642 cm; Activity (Mus musculus [23]): 41.5%; Activity (Mus musculus [24]): 1.6 mmol/L; Activity (Mus musculus [25]): 48.6 mg; Ratio (Mus musculus [26]): 0.582; Activity (Mus musculus [27]): 166 mg; Activity (Mus musculus [28]): 18.1 mg; Activity (Mus musculus [29]): 1.397 g; Activity (Mus musculus [30]): 2.014 mmol/L; Activity (Mus musculus [31]): 167 mg; Activity (Mus musculus [32]): 68.6 mg; Activity (Mus musculus [33]): 43.2 mg; Activity (Mus musculus [34]): 31.429 U/L; Activity (Mus musculus [35]): 42.5 mg; Activity (Mus musculus [36]): 1.599 mmol/L; Activity (Mus musculus [37]): 1.607 mmol/L |
| CC(C)[C@H](NC(=O)[C@H](CC(=O)O)NC(=O)CNC(=O)[C@H](CCCNC(=N)N)NC(=O)COc1ccc2c(c1)CC[C@@H]1[C@@H]2CC[C@]2(C)C(O)CC[C@@H]12)C(=O)O (stereo partly specified) (X1-RGDV-OH) | 156 | 1.643 | 0.539 | 1.48 | 51.9 | 24.991 | 33.7 | 188 | 1.363 | 134 | 32.3 | 1.64 | 1.614 | 2.04 | 50.9 | 0.63 | 162 | 34.521 | 52.197 | 1.337 | Activity (Mus musculus [21]): 38.5 U/L; Activity (Mus musculus [22]): 1.64 cm; Activity (Mus musculus [23]): 42.1%; Activity (Mus musculus [24]): 1.61 mmol/L; Activity (Mus musculus [25]): 57.6 mg; Ratio (Mus musculus [26]): 0.63; Activity (Mus musculus [27]): 163 mg; Activity (Mus musculus [28]): 20.6 mg; Activity (Mus musculus [29]): 1.462 g; Activity (Mus musculus [30]): 2.005 mmol/L; Activity (Mus musculus [31]): 179 mg; Activity (Mus musculus [32]): 68.4 mg; Activity (Mus musculus [33]): 40.7 mg; Activity (Mus musculus [34]): 30.514 U/L; Activity (Mus musculus [35]): 50.3 mg; Activity (Mus musculus [36]): 1.6 mmol/L; Activity (Mus musculus [37]): 1.586 mmol/L |
